Experimental data pooled from the literature.
Target: Tyrosine-protein kinase FRK (FRK, Homo sapiens, UniProt P42685)

Nc1ncc(-c2nc(N3CCOCC3)nc(N3CCOCC3)n2)c(C(F)F)n1  remaining binding (binding; competition with immobilised ligand; 10 µM): 100%
Cn1cncc1[C@](O)(COc1ccc(C#N)cc1-c1ccc(OC(F)(F)F)cc1)c1ccc(C#N)cc1  remaining binding (cell-free assay; competition with immobilised ligand; 1 µM): 100%
COc1cc(Nc2ncc(F)c(Nc3ccc4c(n3)NC(=O)C(C)(C)O4)n2)cc(OC)c1OC  inhibition (binding; competition with immobilised ligand; 10 µM): 96%
N#CC1(c2ccccn2)CCN(Cc2cc(C(=O)O)c(=O)n3ccccc23)CC1  remaining binding (cell-free assay; competition with immobilised ligand; 1 µM): 100%
Cn1cc(-c2cc(F)cc(N3CCn4c(cc5c4CCCC5)C3=O)c2CO)cc(Nc2ccc(N3CCN(C4COC4)CC3)cn2)c1=O  inhibition (enzyme activity; inhibitor; 0.1 µM): 15%
COc1ncccc1-c1cnn2ccc(N3CCN(C(=O)OC(C)C)CC3)nc12  remaining binding (binding; competition with immobilised ligand; 1 µM): 63%
O=c1[nH]c2ccccc2n1C1CCN(Cc2ccc(-c3[nH]c4cc5ncnc5cc4nc3-c3ccccc3)cc2)CC1  remaining signal (cell-free assay; 0.5 µM): 102%
Cn1cc(-c2cccc(N3CCc4c(sc5c4CC(C)(C)C5)C3=O)c2CO)cc(Nc2ccncn2)c1=O  inhibition (enzyme activity; inhibitor; 1 µM): 9%
CC(C)(C)c1cc(C=C(C#N)C#N)cc(Br)c1O  remaining activity (enzyme activity; inhibitor; 0.5 µM): 99.3%
Cc1nn(C)cc1-c1nc2c(N3CCN(Cc4ccc(Cl)cc4)CC3)c(Cl)cnc2[nH]1  remaining binding (binding; competition with immobilised ligand; 1 µM): 100%
